Here are results for 13 compounds from ChEMBL document CHEMBL4308918, “Rational Design of Cell-Active Inhibitors of PARP10” (ACS Med Chem Lett, 2019).

Data set [1] deals with T1, Protein mono-ADP-ribosyltransferase PARP10 (Homo sapiens, UniProt Q53GL7).
T1 sequence (Q53GL7 whole entry): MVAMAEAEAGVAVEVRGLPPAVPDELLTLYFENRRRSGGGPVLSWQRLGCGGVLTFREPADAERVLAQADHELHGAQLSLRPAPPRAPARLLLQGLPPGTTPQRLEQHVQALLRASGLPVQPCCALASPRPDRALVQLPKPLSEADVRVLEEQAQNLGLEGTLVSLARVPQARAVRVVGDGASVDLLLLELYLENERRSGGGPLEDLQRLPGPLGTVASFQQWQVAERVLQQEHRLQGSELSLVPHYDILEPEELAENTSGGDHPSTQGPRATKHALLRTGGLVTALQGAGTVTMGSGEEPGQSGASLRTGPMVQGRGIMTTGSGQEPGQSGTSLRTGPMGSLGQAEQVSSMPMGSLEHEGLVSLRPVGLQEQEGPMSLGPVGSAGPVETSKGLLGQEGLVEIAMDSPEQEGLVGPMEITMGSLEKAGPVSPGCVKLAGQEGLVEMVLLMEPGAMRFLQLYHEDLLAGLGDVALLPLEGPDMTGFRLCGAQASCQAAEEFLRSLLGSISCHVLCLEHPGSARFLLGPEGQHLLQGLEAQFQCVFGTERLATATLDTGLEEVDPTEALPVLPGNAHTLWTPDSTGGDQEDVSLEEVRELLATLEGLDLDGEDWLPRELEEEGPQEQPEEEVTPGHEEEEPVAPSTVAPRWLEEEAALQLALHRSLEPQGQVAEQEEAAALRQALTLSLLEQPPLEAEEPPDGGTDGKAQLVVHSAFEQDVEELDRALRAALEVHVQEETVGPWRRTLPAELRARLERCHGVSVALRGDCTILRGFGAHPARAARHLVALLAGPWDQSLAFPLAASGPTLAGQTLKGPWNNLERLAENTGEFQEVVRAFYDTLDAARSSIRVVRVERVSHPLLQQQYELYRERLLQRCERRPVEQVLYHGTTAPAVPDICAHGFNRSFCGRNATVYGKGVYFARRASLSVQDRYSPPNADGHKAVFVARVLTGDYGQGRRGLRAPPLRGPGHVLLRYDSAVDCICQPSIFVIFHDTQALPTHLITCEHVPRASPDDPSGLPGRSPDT
Kind of data set: Inhibition of human PARP10 catalytic domain assessed as reduction in MARylation of His6-tagged SRPK2 substrate after 60 mins in presence of NAD+ by chemifluorescence assay.

Data set [2] can be described thus: Aqueous solubility of the compound. It counts as physicochemical. To be noted: buffer.
The species named for data set [3] is Homo sapiens. Description: Selectivity ratio of IC50 for full length human PARP1 to IC50 for human PARP10 catalytic domain. The essentials: (§1)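 Selectivity ratio is the IC50 for the given PARP divided by the IC50 for PARP10 catalytic domain. IC50s came from the 6-a-NAD+ SRPK2 plate assay or, for cell-expressed PARPs, the immunoprecipitation auto-MARylation assay.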

For data set [4], the species on record is Homo sapiens. Description: Selectivity ratio of IC50 for human PARP15 catalytic domain to IC50 for human PARP10 catalytic domain. The essentials: as §1
In data set [5] the target is T2, Protein mono-ADP-ribosyltransferase PARP10 (Homo sapiens) (UniProt Q53GL7).
T2 sequence (whole entry): T1 sequence (Q53GL7 whole entry)
Description: Inhibition of human PARP10 catalytic domain assessed as reduction in auto-MARylation at 30 uM after 60 mins in presence of 6-a-NAD+ by chemiluminescent immunoprecipitation assay relative to control.

The species named for data set [6] is Homo sapiens. Description: Selectivity ratio of IC50 for GFP-tagged human PARP6 short isoform expressed in HEK293T cells to IC50 for human PARP10 catalytic domain. In kind it is cell-based. In short, it runs like this: as §1
The target of data set [7] is T3, Protein mono-ADP-ribosyltransferase PARP16 (Homo sapiens, UniProt Q8N5Y8).
T3 sequence (Q8N5Y8 whole entry): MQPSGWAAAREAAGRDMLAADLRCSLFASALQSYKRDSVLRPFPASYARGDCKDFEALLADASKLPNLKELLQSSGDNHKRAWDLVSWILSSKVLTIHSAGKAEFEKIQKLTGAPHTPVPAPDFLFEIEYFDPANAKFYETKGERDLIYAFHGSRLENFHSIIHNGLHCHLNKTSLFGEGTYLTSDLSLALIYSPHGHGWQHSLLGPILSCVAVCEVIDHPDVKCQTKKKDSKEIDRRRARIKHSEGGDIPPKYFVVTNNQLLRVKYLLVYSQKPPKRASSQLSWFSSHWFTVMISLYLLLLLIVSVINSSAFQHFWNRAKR
Description: Inhibition of human transmembrane domain deficient His-SUMO-tagged PARP16 expressed in Escherichia coli BL21 assessed as reduction in MARylation of His6-tagged SRPK2 substrate after 60 mins in presence of 6-a-NAD+ by chemifluorescence assay. The essentials: (§2)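 Recombinant enzyme was tested in a 96-well plate assay that monitors MARylation of the substrate SRPK2 with the clickable 6-a-NAD+.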

The species entered for data set [8] is Homo sapiens. Kind of data set: Selectivity ratio of IC50 for full length human PARP3 to IC50 for human PARP10 catalytic domain. The essentials: as §1
The species named for data set [9] is Homo sapiens. Kind of data set: Selectivity ratio of IC50 for human PARP14 catalytic-WWE domain (1459 to 1801 residues) expressed in Escherichia coli BL21 to IC50 for human PARP10 catalytic domain. In short, it runs like this: as §1
Data set [10] is filed under the species Homo sapiens. Description: Selectivity ratio of IC50 for full length human PARP2 to IC50 for human PARP10 catalytic domain. The essentials:
as §1

Data set [11] is filed under the species Homo sapiens. Kind of data set: Selectivity ratio of IC50 for human transmembrane domain deficient His-SUMO-tagged PARP16 expressed in Escherichia coli BL21 to IC50 for human PARP10 catalytic domain. In short, it runs like this:
as §1

For data set [12], the species on record is Homo sapiens. Description: Selectivity ratio of IC50 for GFP-tagged human PARP6 long isoform expressed in HEK293T cells to IC50 for human PARP10 catalytic domain. In kind it is cell-based. In short, it runs like this: as §1
For data set [13], the target named is T2, Protein mono-ADP-ribosyltransferase PARP10 (Homo sapiens). Description: Inhibition of GFP-tagged human PARP10 expressed in HEK293T cells assessed as reduction in high molecular weight target protein MARylation after 3 hrs by Western blot analysis. In kind it is cell-based. In short, it runs like this: (§3)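 HEK293T cells transfected with GFP-PARP10 and treated with compound at 1−100 μM for 3 h. A Western blot using an ADP-ribose binding reagent detected PARP10 auto-MARylation and PARP10-mediated MARylation of high molecular weight targets.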
In general terms: Immunoblotting shows a protein as a band on a membrane.

Data set [14] in a line: Inhibition of GFP-tagged human PARP6 short isoform expressed in HEK293T cells assessed as reduction in auto-MARylation after 60 mins in presence of 6-a-NAD+ by chemiluminescent immunoprecipitation assay. In kind it is cell-based.
Data set [15] addresses T2, Protein mono-ADP-ribosyltransferase PARP10 (Homo sapiens). Kind of data set: Inhibition of GFP-tagged human PARP10 expressed in HEK293T cells assessed as reduction in auto-MARylation after 3 hrs by Western blot analysis. It counts as cell-based. In short, it runs like this: as §3
The species entered for data set [16] is Homo sapiens. Kind of data set: Selectivity ratio of IC50 for human PARP7 to IC50 for human PARP10 catalytic domain. The essentials:
as §1

Data set [17] is filed under the species Homo sapiens. Description: Selectivity ratio of IC50 for GFP-tagged human PARP12 expressed in HEK293T cells to IC50 for human PARP10 catalytic domain. It counts as cell-based. The essentials:
as §1

In data set [18] the target is T4, Protein mono-ADP-ribosyltransferase TIPARP (Homo sapiens, UniProt Q7Z3E1).
T4 sequence (Q7Z3E1 whole entry): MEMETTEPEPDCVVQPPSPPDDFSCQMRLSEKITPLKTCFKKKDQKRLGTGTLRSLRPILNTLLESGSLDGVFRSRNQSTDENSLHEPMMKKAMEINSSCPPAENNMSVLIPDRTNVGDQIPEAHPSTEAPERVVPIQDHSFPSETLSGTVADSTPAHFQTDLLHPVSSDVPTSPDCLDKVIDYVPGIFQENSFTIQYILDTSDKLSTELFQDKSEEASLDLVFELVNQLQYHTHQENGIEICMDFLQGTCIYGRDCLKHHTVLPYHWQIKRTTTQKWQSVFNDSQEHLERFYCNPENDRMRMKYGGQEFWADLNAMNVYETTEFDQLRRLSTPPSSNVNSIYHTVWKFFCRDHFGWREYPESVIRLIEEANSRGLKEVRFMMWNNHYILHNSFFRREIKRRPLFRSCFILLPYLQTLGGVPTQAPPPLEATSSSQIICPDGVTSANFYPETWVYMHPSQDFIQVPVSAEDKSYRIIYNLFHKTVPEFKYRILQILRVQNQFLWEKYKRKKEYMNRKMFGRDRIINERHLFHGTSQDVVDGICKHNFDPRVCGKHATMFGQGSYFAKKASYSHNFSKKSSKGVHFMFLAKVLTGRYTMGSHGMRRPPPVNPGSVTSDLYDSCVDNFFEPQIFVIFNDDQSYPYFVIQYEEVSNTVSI
Kind of data set: Inhibition of human PARP7 assessed as reduction in MARylation of SRPK2 substrate after 60 mins in presence of 6-a-NAD+ by chemifluorescence assay. In short, it runs like this: as §2

The species entered for data set [19] is Homo sapiens. Description: Selectivity ratio of IC50 for GFP-tagged human PARP8 expressed in HEK293T cells to IC50 for human PARP10 catalytic domain. It counts as cell-based. In short, it runs like this:
as §1

A short description of data set [20]: Inhibition of GFP-tagged human PARP6 long isoform expressed in HEK293T cells assessed as reduction in auto-MARylation after 60 mins in presence of 6-a-NAD+ by chemiluminescent immunoprecipitation assay. In kind it is cell-based.
For data set [21], the species on record is Homo sapiens. Description: Selectivity ratio of IC50 for human PARP5B catalytic domain (1 to 572 residues) to IC50 for human PARP10 catalytic domain. The essentials: as §1
The species named for data set [22] is Homo sapiens. Kind of data set: Selectivity ratio of IC50 for human PARP4 BRCT-catalytic domain (1 to 572 residues) to IC50 for human PARP10 catalytic domain. The essentials: as §1
In data set [23] the target is Protein mono-ADP-ribosyltransferase PARP4 (Homo sapiens, UniProt Q9UKK3). Kind of data set: Inhibition of human PARP4 BRCT-catalytic domain (1 to 572 residues) assessed as reduction in MARylation of SRPK2 substrate after 60 mins in presence of 6-a-NAD+ by chemifluorescence assay. The essentials: as §2
Protein mono-ADP-ribosyltransferase PARP4, sequence (Q9UKK3 whole entry, the tested form may be a part): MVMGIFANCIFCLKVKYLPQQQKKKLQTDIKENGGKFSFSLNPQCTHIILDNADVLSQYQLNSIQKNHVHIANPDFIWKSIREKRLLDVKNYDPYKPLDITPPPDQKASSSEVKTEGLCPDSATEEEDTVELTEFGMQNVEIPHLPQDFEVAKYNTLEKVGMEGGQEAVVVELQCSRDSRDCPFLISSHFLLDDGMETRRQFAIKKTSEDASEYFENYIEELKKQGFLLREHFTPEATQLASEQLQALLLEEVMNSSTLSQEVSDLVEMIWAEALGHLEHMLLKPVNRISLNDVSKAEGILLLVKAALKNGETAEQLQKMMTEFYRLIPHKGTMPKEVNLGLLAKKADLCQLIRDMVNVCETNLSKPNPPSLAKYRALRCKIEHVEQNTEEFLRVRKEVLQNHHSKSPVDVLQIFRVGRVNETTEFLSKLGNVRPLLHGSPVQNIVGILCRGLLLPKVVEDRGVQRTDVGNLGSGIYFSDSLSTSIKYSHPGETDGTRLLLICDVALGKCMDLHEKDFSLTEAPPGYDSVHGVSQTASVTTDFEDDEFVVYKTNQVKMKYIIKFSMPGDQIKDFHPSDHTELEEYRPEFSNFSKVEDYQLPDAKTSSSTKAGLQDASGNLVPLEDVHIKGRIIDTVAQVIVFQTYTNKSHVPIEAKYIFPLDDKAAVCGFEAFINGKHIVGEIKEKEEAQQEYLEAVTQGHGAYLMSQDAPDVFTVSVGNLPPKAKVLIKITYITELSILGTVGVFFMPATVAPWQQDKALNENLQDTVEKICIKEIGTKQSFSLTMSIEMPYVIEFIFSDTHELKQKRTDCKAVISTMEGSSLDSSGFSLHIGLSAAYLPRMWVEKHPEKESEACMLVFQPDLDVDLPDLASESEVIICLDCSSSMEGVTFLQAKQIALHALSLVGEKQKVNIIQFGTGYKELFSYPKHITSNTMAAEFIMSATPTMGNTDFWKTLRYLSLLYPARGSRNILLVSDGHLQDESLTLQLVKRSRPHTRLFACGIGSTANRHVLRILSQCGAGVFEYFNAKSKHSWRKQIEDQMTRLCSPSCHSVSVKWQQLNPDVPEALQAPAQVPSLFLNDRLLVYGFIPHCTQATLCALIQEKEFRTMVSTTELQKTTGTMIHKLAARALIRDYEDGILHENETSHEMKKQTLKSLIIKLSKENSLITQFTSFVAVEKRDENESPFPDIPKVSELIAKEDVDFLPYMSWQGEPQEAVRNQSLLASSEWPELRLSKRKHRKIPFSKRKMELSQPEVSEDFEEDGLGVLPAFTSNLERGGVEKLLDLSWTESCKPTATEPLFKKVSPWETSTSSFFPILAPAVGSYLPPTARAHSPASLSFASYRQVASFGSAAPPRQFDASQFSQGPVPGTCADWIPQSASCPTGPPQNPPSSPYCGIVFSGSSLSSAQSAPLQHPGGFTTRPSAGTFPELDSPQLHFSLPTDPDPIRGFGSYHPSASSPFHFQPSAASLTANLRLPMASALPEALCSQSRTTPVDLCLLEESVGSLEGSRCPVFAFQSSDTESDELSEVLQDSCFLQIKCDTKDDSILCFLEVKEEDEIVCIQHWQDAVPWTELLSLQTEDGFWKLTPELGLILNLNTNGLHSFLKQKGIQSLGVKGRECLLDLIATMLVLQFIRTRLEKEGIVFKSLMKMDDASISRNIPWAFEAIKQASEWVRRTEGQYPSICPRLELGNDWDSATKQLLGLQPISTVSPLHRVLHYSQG

Where only a bound is given, the exact number is not on record here.

The IC50 is the concentration at which inhibition is half-maximal. Consider `O=C1NCCc2cc(-c3cccc(F)c3)ccc21`, for which the IC50 in data set [1] was found to be 1400 nM.
Turning to `Cc1c(-c2ccccc2)ccc2c1CCNC2=O`, the IC50 in data set [1] was 1600 nM. For the same compound, the solubility entry in data set [2] is recorded as “Insoluble”.
For `Cc1c(-c2ccc3[nH]ccc3c2)ccc2c1CCNC2=O`, the IC50 in [1] amounted to 1100 nM.
Still for that read-out and setting: the same measure for `Cc1c(-c2cncc(F)c2)ccc2c1CCNC2=O`: 2200 nM; for `Cc1c(-c2cccnc2)ccc2c1CCNC2=O`: 2500 nM; for `Cc1ccc2c(c1)CCNC2=O`: 33100 nM.
For orientation: inhibition means the drop in the measured response relative to a control, in per cent. Consider `Cc1c(-c2ccnc(C(F)(F)F)c2)ccc2c1CCNC2=O`, for which the Ratio IC50 was over 37 in the data set filed under Homo sapiens [3]; 23 in the data set filed under Homo sapiens [4]; over 10 in the data set listed under Homo sapiens [6]; over 37 in the data set listed under Homo sapiens [8]; 22 in the data set filed under Homo sapiens [9]; over 37 in the data set listed under Homo sapiens [10]. Besides, the Ratio IC50 in the data set filed under Homo sapiens [11] was 2.5; in the data set filed under Homo sapiens [12], over 10; in the data set listed under Homo sapiens [16] it was 7; in the data set listed under Homo sapiens [17], over 10; in the data set filed under Homo sapiens [19], over 10; in the data set listed under Homo sapiens [21], over 37. Moreover, the Ratio IC50 in the data set filed under Homo sapiens [22] was over 37. Further, the inhibition in data set [5] is 80%; in data set [13], “Dose-dependent effect”; in data set [15], “Dose-dependent effect”. The 50% inhibitory concentration (IC50) in data set [7] was 6700 nM; in data set [1] it was 1800 nM; in data set [14] it was over 30000 nM; in data set [18], 19000 nM; in data set [20], over 30000 nM; in data set [23] it was over 100000 nM.
As for `Cc1c(-c2cnc3[nH]ccc3c2)ccc2c1CCNC2=O`, the concentration for half-maximal inhibition (IC50) in data set [1] is 710 nM.
On to `CC(=O)c1cccc(-c2ccc3c(c2)CCNC3=O)c1`, for which, in data set [1], the IC50 came to 1600 nM.
Regarding `O=C1NCCc2cc(Br)ccc21`, the IC50 in [1] is 17100 nM.
The same measure, in the same setting: the same measure for `Cc1c(-c2cncc(C(F)(F)F)c2)ccc2c1CCNC2=O`: 2700 nM; for `O=C1NCCc2c1cccc2-c1ccccc1`: 35000 nM; for `O=C1NCCc2cc(Cc3ccccc3)ccc21`: over 50000 nM.
